ChEMBL document CHEMBL1914423, “New imidazo[2,1-b]thiazole derivatives: synthesis, in vitro anticancer evaluation, and in silico studies” (Eur J Med Chem, 2011)

How the values were obtained:
Type in all cases: functional
NCI-H23 = experiment: Anticancer activity against human NCI-H23 cells after 48 hrs by SRB assay; conditions: NCI-H23, 48 h
KM12 = experiment: Anticancer activity against human KM12 cells after 48 hrs by SRB assay; conditions: KM12, 48 h
Method in brief: (§1)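 NCI five-dose screen. Cells in RPMI 1640 with 5% FBS and 2 mM L-glutamine, seeded at 5000–40,000 cells/well according to doubling time, then pre-incubated 24 h at 37 °C in 5% CO2. Drugs dissolved in DMSO, five concentrations by 10-fold or 1/2-log dilution. Cells fixed with TCA, SRB-stained, A515 read. IC50 solved from [(Ti−Tz)/(C−Tz)]×100 = 50.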

DU-145 = experiment: Anticancer activity against human DU145 cells after 48 hrs by SRB assay; conditions: DU-145, 48 h; method in brief: as §1
LOX IMVI = experiment: Anticancer activity against human LOXIMVI cells after 48 hrs by SRB assay; method in brief: as §1
SF-295 = experiment: Anticancer activity against human SF295 cells after 48 hrs by SRB assay; conditions: SF-295, 48 h
MDA-MB-435 = experiment: Anticancer activity against human MDA-MB-435 cells after 48 hrs by SRB assay; conditions: MDA-MB-435, 48 h; method in brief: as §1
Malme-3M = experiment: Anticancer activity against human MALME-3M cells after 48 hrs by SRB assay; method in brief: as §1
SK-MEL-5 = experiment: Anticancer activity against human SK-MEL-5 cells after 48 hrs by SRB assay; conditions: SK-MEL-5, 48 h
HCT-15 = experiment: Anticancer activity against human HCT15 cells after 48 hrs by SRB assay; conditions: HCT-15, 48 h; method in brief: as §1
CCRF-CEM = experiment: Anticancer activity against human CCRF-CEM cells after 48 hrs by SRB assay; method in brief: as §1
HOP-62 = experiment: Anticancer activity against human HOP62 cells after 48 hrs by SRB assay; conditions: HOP-62, 48 h; method in brief: as §1
[1] = Anticancer activity against human Hs 578T cells after 48 hrs by SRB assay; method in brief: as §1
NCI/ADR-RES = experiment: Anticancer activity against human NCI/ADR-RES cells after 48 hrs by SRB assay
CAKI-1 = experiment: Anticancer activity against human Caki1 cells after 48 hrs by SRB assay; conditions: CAKI-1, 48 h; method in brief: as §1
SF-268 = experiment: Anticancer activity against human SF268 cells after 48 hrs by SRB assay; conditions: SF-268, 48 h
M14 = experiment: Anticancer activity against human M14 cells after 48 hrs by SRB assay; conditions: M14, 48 h; method in brief: as §1
SN12C = experiment: Anticancer activity against human SN12C cells after 48 hrs by SRB assay
SR = experiment: Anticancer activity against human SR cells after 48 hrs by SRB assay
Method in brief: (§2)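 NCI-60 five-dose mode: cells in RPMI 1640 with 5% FBS and 2 mM glutamine, plated at 5000–40,000 cells/well, and preincubated 24 h, with time-zero plates TCA-fixed. Drug given at five concentrations (10-fold or ½-log serial dilutions). Cold TCA fixation 60 min at 4 °C, SRB stain, Tris solubilization, A515. IC50 taken where [(Ti−Tz)/(C−Tz)]×100 = 50.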

MDA-MB-468 = experiment: Anticancer activity against human MDA-MB-468 cells after 48 hrs by SRB assay; conditions: MDA-MB-468, 48 h
K562 = experiment: Anticancer activity against human K562 cells after 48 hrs by SRB assay; conditions: K562, 48 h; method in brief: as §1
HT-29 = experiment: Anticancer activity against human HT-29 cells after 48 hrs by SRB assay; conditions: HT-29, 48 h; method in brief: as §1
UACC-257 = experiment: Anticancer activity against human UACC257 cells after 48 hrs by SRB assay; conditions: UACC-257, 48 h; method in brief: as §2
T47D = experiment: Anticancer activity against human T47D cells after 48 hrs by SRB assay; method in brief: as §2
MOLT-4 = experiment: Anticancer activity against human MOLT4 cells after 48 hrs by SRB assay; conditions: MOLT-4, 48 h
TK-10 = experiment: Anticancer activity against human TK10 cells after 48 hrs by SRB assay; conditions: TK-10, 48 h; method in brief: as §2
RPMI-8226 = experiment: Anticancer activity against human RPMI8226 cells after 48 hrs by SRB assay; conditions: RPMI-8226, 48 h
COLO 205 = experiment: Anticancer activity against human COLO205 cells after 48 hrs by SRB assay; conditions: COLO 205, 48 h; method in brief: as §1
SF-539 = experiment: Anticancer activity against human SF539 cells after 48 hrs by SRB assay; conditions: SF-539, 48 h
NCI-H460 = experiment: Anticancer activity against human NCI-H460 cells after 48 hrs by SRB assay; conditions: NCI-H460, 48 h
NCI-H322M = experiment: Anticancer activity against human NCI-H322M cells after 48 hrs by SRB assay
[2] = read-out: LC50 (the source's name)

## O=C(NCCNc1nccc(-c2c(-c3cccc(O)c3)nc3sccn23)n1)c1ccccc1
NCI-H23
  GI50: 10 µM
  TGI: 30.7 µM
KM12
  GI50: 12.1 µM
  TGI: 28.5 µM
KM12; [2]
  CC50: 67.1 µM
DU-145
  GI50: 19.7 µM
  TGI: 68.7 µM
DU-145; [2]
  CC50: > 100 µM
LOX IMVI
  GI50: 3.22 µM
  TGI: 17.8 µM
LOX IMVI; [2]
  CC50: 80.2 µM
SF-295
  GI50: 12.9 µM
  TGI: 38 µM
SF-295; [2]
  CC50: > 100 µM
MDA-MB-435
  GI50: 0.578 µM
  TGI: 12.8 µM
MDA-MB-435; [2]
  CC50: 71.3 µM
Malme-3M
  GI50: 0.205 µM
Malme-3M; [2]
  CC50: > 100 µM
SK-MEL-5
  GI50: 4.15 µM
  TGI: 17.5 µM
SK-MEL-5; [2]
  CC50: 43.4 µM
HCT-15
  GI50: 18.8 µM
  TGI: 62.2 µM
HCT-15; [2]
  CC50: > 100 µM
CCRF-CEM
  GI50: 3.38 µM
  TGI: 34.1 µM
CCRF-CEM; [2]
  CC50: > 100 µM
HOP-62
  GI50: 23.5 µM
  TGI: 94.2 µM
[1]
  GI50: 4.86 µM
  TGI: 38.3 µM
[1]; [2]
  CC50: > 100 µM
NCI/ADR-RES
  GI50: 34.8 µM
  TGI: > 100 µM
NCI/ADR-RES; [2]
  CC50: > 100 µM
CAKI-1
  GI50: 5.92 µM
  TGI: 29.6 µM
CAKI-1; [2]
  CC50: > 100 µM
SF-268
  GI50: 15.5 µM
  TGI: 87 µM
SF-268; [2]
  CC50: > 100 µM
M14
  GI50: 0.434 µM
  TGI: 12.3 µM
M14; [2]
  CC50: 37.3 µM
SN12C
  GI50: 9.04 µM
  TGI: 38.4 µM
SN12C; [2]
  CC50: > 100 µM
SR
  GI50: 5.68 µM
  TGI: 50 µM
SR; [2]
  CC50: > 100 µM
MDA-MB-468
  GI50: 3.6 µM
  TGI: 28.7 µM
MDA-MB-468; [2]
  CC50: > 100 µM
K562
  GI50: 9.11 µM
  TGI: > 100 µM
K562; [2]
  CC50: > 100 µM
HT-29
  GI50: 6.79 µM
  TGI: 38.3 µM
HT-29; [2]
  CC50: > 100 µM
UACC-257
  GI50: 0.489 µM
  TGI: 18.5 µM
UACC-257; [2]
  CC50: > 100 µM
T47D
  GI50: 11 µM
  TGI: 49 µM
T47D; [2]
  CC50: > 100 µM
MOLT-4
  GI50: 13.5 µM
  TGI: 74.2 µM
MOLT-4; [2]
  CC50: > 100 µM
TK-10
  GI50: 11.7 µM
  TGI: 37.1 µM
TK-10; [2]
  CC50: > 100 µM
RPMI-8226
  GI50: 6.97 µM
  TGI: 25.3 µM
COLO 205
  GI50: 3.99 µM
  TGI: 23.8 µM
COLO 205; [2]
  CC50: > 100 µM
SF-539
  GI50: 11.3 µM
  TGI: 36.8 µM
SF-539; [2]
  CC50: > 100 µM
NCI-H460
  GI50: 10.4 µM
  TGI: 27.5 µM
NCI-H322M
  GI50: 26.3 µM
  TGI: > 100 µM
NCI-H322M; [2]
  CC50: > 100 µM
